Measurements from ChEMBL document CHEMBL4020757, “Lathyrol and epoxylathyrol derivatives: Modulation of Cdr1p and Mdr1p drug-efflux transporters of Candida albicans in Saccharomyces cerevisiae model” (Bioorg Med Chem, 2017).
≈ marks a conversion by molar mass, not a printed value.

Assays:
Saccharomyces cerevisiae [1] = assay: Potentiation of fluconazole-induced antifungal activity against Saccharomyces cerevisiae AD1-8u(-) by checkerboard method; format: functional
Summary of the method: (§1)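 Checkerboard per CLSI in AD1-8u⁻ control, AD-CDR1 or AD-MDR1 cells (10⁴ cells) grown 48 h at 30 °C. Fluconazole 4-209 μM crossed with compound 0.25-400 μM. Growth read by optical density. FIC of each agent is its MIC in combination divided by its MIC alone. FICI is the sum of the fluconazole and compound FICs, with values below 0.5 taken as synergy.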

[2] = Lipophilicity, log P of the compound; format: physicochemical; details: octanol/water
Saccharomyces cerevisiae [3] = assay: Antifungal activity against Saccharomyces cerevisiae AD1-8u(-) after 48 hrs; format: functional
Summary of the method: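 S. cerevisiae AD1-8u⁻ control strain revived from glycerol stock on YEPD plates and grown in YEPD at 30 °C. 10⁴ cells exposed to compound at 0.25-400 μM for 48 h at 30 °C. Growth read as optical density, with no-inhibitor growth as 100%. MIC80 is the concentration giving 80% growth inhibition. Means ± SD of duplicates from at least three independent experiments.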

Saccharomyces cerevisiae [4] = assay: Resistance index, ratio of MIC80 for Saccharomyces cerevisiae AD over-expressing Candida albicans MDR1 to MIC80 for Saccharomyces cerevisiae AD1-8u(-); format: functional
Summary of the method: (§2)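 Yeast (10⁴ cells) grown in YEPD at 30 °C for 48 h with inhibitors at 0.25-400 μM (DMSO stocks); growth read by optical density, inhibitor-free growth set as 100%. MIC80 = concentration giving 80% growth inhibition. RI = MIC80 in AD-CDR1 or AD-MDR1 divided by MIC80 in control AD1-8u⁻. Means ± SD, duplicate samples, at least three independent experiments.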

Candida albicans [5] = assay: Inhibition of Candida albicans MDR1 expressed in Saccharomyces cerevisiae AD assessed as reduction in nile red dye efflux at 70 uM after 30 mins by flow cytometry relative to control
Summary of the method: (§3)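 AD-CDR1 or AD-MDR1 cells grown in YEPD at 30 °C with shaking from OD600 0.1 to 0.25, then resuspended as a 5% suspension in 1:2 YEPD:water. Nile Red (final 7 μM) added with or without compound at 70 μM, 30 min at 30 °C. Cells washed twice and 10,000 cells analysed by flow cytometry. Efflux rate expressed relative to untreated control cells. Means ± SD, three independent experiments.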

Saccharomyces cerevisiae [6] = assay: Synergistic antifungal activity against Saccharomyces cerevisiae AD1-8u(-) assessed as ratio of compound MIC80 in combinantion with fluconazole to compound alone MIC80 by checkerboard method; format: functional
Summary of the method: (§4)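 Checkerboard per CLSI with 10⁴ cells of AD-CDR1, AD-MDR1 or AD1-8u⁻, grown 48 h at 30 °C. Fluconazole 4-209 μM crossed with compound 0.25-400 μM, growth read by optical density. Compound FIC is the compound MIC in combination with fluconazole divided by its MIC alone.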

Candida albicans [7] = assay: Inhibition of Candida albicans CDR1 expressed in Saccharomyces cerevisiae AD assessed as reduction in nile red dye efflux at 70 uM after 30 mins by flow cytometry relative to control; summary of the method: as §3
Candida albicans [8] = assay: Inhibition of Candida albicans CDR1 expressed in Saccharomyces cerevisiae AD assessed as potentiation of fluconazole-induced antifungal activity against Saccharomyces cerevisiae AD by checkerboard method; summary of the method: as §1
Candida albicans [9] = assay: Inhibition of Candida albicans MDR1 expressed in Saccharomyces cerevisiae AD assessed as ratio of compound MIC80 in combinantion with fluconazole to compound alone MIC80 for Saccharomyces cerevisiae AD by checkerboard method; summary of the method: as §4
Saccharomyces cerevisiae [10] = assay: Antifungal activity against Saccharomyces cerevisiae AD over-expressing Candida albicans CDR1 after 48 hrs; format: functional; summary of the method: as §2
Candida albicans [11] = assay: Inhibition of Candida albicans CDR1 expressed in Saccharomyces cerevisiae AD assessed as ratio of compound MIC80 in combinantion with fluconazole to compound alone MIC80 for Saccharomyces cerevisiae AD by checkerboard method; summary of the method: as §4
Candida albicans [12] = assay: Inhibition of Candida albicans MDR1 expressed in Saccharomyces cerevisiae AD assessed as potentiation of fluconazole-induced antifungal activity against Saccharomyces cerevisiae AD by checkerboard method; summary of the method: as §1
Saccharomyces cerevisiae [13] = assay: Antifungal activity against Saccharomyces cerevisiae AD over-expressing Candida albicans MDR1 after 48 hrs; format: functional; summary of the method: as §2
Saccharomyces cerevisiae [14] = assay: Resistance index, ratio of MIC80 for Saccharomyces cerevisiae AD over-expressing Candida albicans CDR1 to MIC80 for Saccharomyces cerevisiae AD1-8u(-); format: functional; summary of the method: as §2

Structure (SMILES)	fractional inhibitory concentration index (FICI) (Saccharomyces cerevisiae [1])	logP [2]	MIC80 (Saccharomyces cerevisiae [3]) [µM]	Ratio (Saccharomyces cerevisiae [4])	inhibition (Candida albicans [5]) [%]	Ratio (Saccharomyces cerevisiae [6])	inhibition (Candida albicans [7]) [%]	fractional inhibitory concentration index (FICI) (Candida albicans [8])	Ratio (Candida albicans [9])	MIC80 (Saccharomyces cerevisiae [10]) [µM]	Ratio (Candida albicans [11])	fractional inhibitory concentration index (FICI) (Candida albicans [12])	MIC80 (Saccharomyces cerevisiae [13]) [µM]	Ratio (Saccharomyces cerevisiae [14])
CCCC(=O)O[C@@H]1[C@@H]2[C@@H](OC(C)=O)[C@]3(CC[C@H]4[C@@H](/C=C(\C)C(=O)[C@@]2(OC(C)=O)C[C@@H]1C)C4(C)C)CO3	2	2.5	992 (≈ 501 µg/mL)	0.9	25	1	10	1.4	1	1000 (≈ 505 µg/mL)	1	1.3	901 (≈ 455 µg/mL)	
C/C1=C\[C@@H]2[C@H](CC[C@]3(CO3)[C@H](OC(=O)c3ccc(C)cc3)[C@H]3[C@@H](OC(=O)c4ccc(C)cc4)[C@@H](C)C[C@]3(O)C1=O)C2(C)C	2	5	853 (≈ 500 µg/mL)	0.94	25	1	30	1.4	1	789 (≈ 463 µg/mL)	1	1.3	803 (≈ 471 µg/mL)	0.92
C=C1CC[C@H]2[C@@H](/C=C(\C)C(=O)[C@@]3(O)C[C@H](C)[C@H](O)[C@@H]3[C@H]1OC(=O)/C=C/c1ccccc1)C2(C)C	2	3.93	1080 (≈ 500 µg/mL)	0.93	30	1	65	1.4	1	993 (≈ 461 µg/mL)	1	1.3	1010 (≈ 470 µg/mL)	0.92
C=C1CC[C@H]2[C@@H](/C=C(\C)C(=O)[C@@]3(OC(C)=O)C[C@H](C)[C@H](OC(C)=O)[C@@H]3[C@H]1OC(C)=O)C2(C)C	2	3.35	543 (≈ 250 µg/mL)	4	35	1	25	1.4	1	2100 (≈ 967 µg/mL)	1	1.3	2100 (≈ 967 µg/mL)	4
C/C1=C\[C@@H]2[C@H](CC[C@]3(CO3)[C@H](O)[C@H]3[C@@H](O)[C@@H](C)C[C@]3(O)C1=O)C2(C)C	2	1.91	714 (≈ 250 µg/mL)	4	85	1	30	1.4	1	2800 (≈ 981 µg/mL)	1	1.3	2800 (≈ 981 µg/mL)	4
C=C1CC[C@H]2[C@@H](/C=C(\C)C(=O)[C@@]3(O)C[C@H](C)[C@H](O)[C@@H]3[C@H]1OC(=O)c1ccc(C(F)(F)F)cc1)C2(C)C	2	4.16	988 (≈ 500 µg/mL)	0.9	15	1	70	1.4	1	900 (≈ 456 µg/mL)	1	1.3	896 (≈ 454 µg/mL)	0.91
C/C1=C\[C@@H]2[C@H](CC[C@]3(CO3)[C@H](OC(=O)c3ccccc3)[C@H]3[C@@H](OC(=O)c4ccccc4)[C@@H](C)C[C@]3(OC(=O)c3ccccc3)C1=O)C2(C)C	2	5.99	755 (≈ 500 µg/mL)	0.86	20	1	10	1.4	1	700 (≈ 464 µg/mL)	1	1.3	654 (≈ 433 µg/mL)	0.92
CCCC(=O)O[C@@H]1[C@@H]2[C@@H](OC(=O)CCC)[C@]3(CC[C@H]4[C@@H](/C=C(\C)C(=O)[C@@]2(OC(=O)CCC)C[C@@H]1C)C4(C)C)CO3	2	4.3	892 (≈ 500 µg/mL)	0.89	85	1	35	1.4	1	762 (≈ 427 µg/mL)	1	1.3	801 (≈ 449 µg/mL)	0.85
C=C1CC[C@H]2[C@@H](/C=C(\C)C(=O)[C@@]3(O)C[C@H](C)[C@H](O)[C@@H]3[C@H]1OC(=O)c1cccc(OC)c1)C2(C)C	2	3.42	1070 (≈ 500 µg/mL)	1.05	35	1	80	1.4	1	992 (≈ 465 µg/mL)	1	1.3	1120 (≈ 526 µg/mL)	0.92
C/C1=C\[C@@H]2[C@H](CC[C@]3(CO3)[C@H](OC(=O)c3ccccc3)[C@H]3[C@@H](OC(=O)c4ccccc4)[C@@H](C)C[C@]3(O)C1=O)C2(C)C	2	4.6	896 (≈ 501 µg/mL)	0.98	80	1	25	1.4	1	803 (≈ 449 µg/mL)	1	1.3	880 (≈ 492 µg/mL)	0.89
CC(=O)O[C@@H]1[C@@H]2[C@@H](OC(C)=O)[C@]3(CC[C@H]4[C@@H](/C=C(\C)C(=O)[C@@]2(OC(C)=O)C[C@@H]1C)C4(C)C)CO3	2	2.7	525 (≈ 250 µg/mL)	0.99	75	1	20	1.4	1	519 (≈ 247 µg/mL)	1	1.3	529 (≈ 252 µg/mL)	0.98
C=C1CC[C@H]2[C@@H](/C=C(\C)C(=O)[C@@]3(O)C[C@H](C)[C@H](O)[C@@H]3[C@H]1O)C2(C)C	2	1.48	1500 (≈ 502 µg/mL)	0.98	30	1	40	1.4	1	1520 (≈ 510 µg/mL)	1	1.3	1480 (≈ 494 µg/mL)	1.01
C=C1CC[C@H]2[C@@H](/C=C(\C)C(=O)[C@@]3(O)C[C@H](C)[C@H](O)[C@@H]3[C@H]1OC(=O)c1ccccc1)C2(C)C	2	3.19	1140 (≈ 500 µg/mL)	0.93	35	1	85	1.4	1	1090 (≈ 478 µg/mL)	1	1.3	1070 (≈ 468 µg/mL)	0.95
